Source: ChEMBL document CHEMBL3217512, “Indole/triazole conjugates are selective inhibitors and inducers of bacterial biofilms” (Medchemcomm, 2013)

Columns and labels:
[1] = tested on: Escherichia coli; assay: Induction of biofilm formation in Escherichia coli K-12 ER2718 assessed as concentration required for 50% promotion of biofilm formation after 24 hrs by crystal violet staining-based assay; assay type: functional
In short: (§1)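 For strong inducers of E. coli biofilm, dose-response curves were run in the static crystal violet assay. PC25, PC50 and PC75 are the concentrations promoting biofilm formation by 25%, 50% and 75%.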

[2] = tested on: Escherichia coli; assay: Induction of biofilm formation in Escherichia coli K-12 ER2718 assessed as concentration required for 25% promotion of biofilm formation after 24 hrs by crystal violet staining-based assay; assay type: functional; in short: as §1
[3] = tested on: Escherichia coli; assay: Antimicrobial activity against Escherichia coli K-12 ER2718 assessed as effect on planktonic growth at PC75 after 2 to 24 hrs by colony count method; assay type: organism-based; details: in vivo
[4] = tested on: Escherichia coli; assay: Antimicrobial activity against Escherichia coli K-12 ER2718 assessed as effect on planktonic growth at PC50 after 2 to 24 hrs by colony count method; assay type: organism-based; details: in vivo
[5] = tested on: Escherichia coli; assay: Antimicrobial activity against Escherichia coli K-12 ER2718 assessed as effect on planktonic growth at PC25 after 2 to 24 hrs by colony count method; assay type: organism-based
[6] = tested on: Escherichia coli; assay: Antimicrobial activity against Escherichia coli K-12 ER2718 assessed as effect on planktonic growth at PC75 after 2 to 24 hrs; assay type: organism-based; details: in vivo
[7] = tested on: Escherichia coli; assay: Antimicrobial activity against Escherichia coli K-12 ER2718 assessed as effect on planktonic growth at PC50 after 2 to 24 hrs; assay type: organism-based
[8] = tested on: Escherichia coli; assay: Antimicrobial activity against Escherichia coli K-12 ER2718 assessed as effect on planktonic growth at PC25 after 2 to 24 hrs; assay type: organism-based
[9] = tested on: Staphylococcus aureus; assay: Antimicrobial activity against methicillin-resistant Staphylococcus aureus BAA 44 assessed as effect on planktonic growth at IC50 after 2 to 24 hrs by colony count method; assay type: organism-based; details: in vivo
[10] = tested on: Staphylococcus aureus; assay: Antimicrobial activity against Staphylococcus aureus 29213 assessed as effect on planktonic growth at IC50 after 2 to 24 hrs by colony count method; assay type: organism-based; details: in vivo
[11] = tested on: Acinetobacter baumannii; assay: Antimicrobial activity against Acinetobacter baumannii 19606 assessed as effect on planktonic growth at IC50 after 2 to 24 hrs by colony count method; design: species or system ATCC 19606
[12] = tested on: Escherichia coli; assay: Antimicrobial activity against Escherichia coli K-12 ER2718 assessed as effect on planktonic growth at IC50 after 2 to 24 hrs by colony count method; assay type: organism-based
[13] = tested on: Staphylococcus aureus; assay: Antimicrobial activity against methicillin-resistant Staphylococcus aureus BAA 44 assessed as effect on planktonic growth at IC50 after 2 to 24 hrs; assay type: organism-based; details: in vivo
[14] = tested on: Staphylococcus aureus; assay: Antimicrobial activity against Staphylococcus aureus 29213 assessed as effect on planktonic growth at IC50 after 2 to 24 hrs; assay type: organism-based; details: in vivo
[15] = tested on: Acinetobacter baumannii; assay: Antimicrobial activity against Acinetobacter baumannii 19606 assessed as effect on planktonic growth at IC50 after 2 to 24 hrs; design: species or system ATCC 19606
[16] = tested on: Escherichia coli; assay: Antimicrobial activity against Escherichia coli K-12 ER2718 assessed as effect on planktonic growth at IC50 after 2 to 24 hrs; assay type: organism-based
[17] = tested on: Escherichia coli; assay: Induction of biofilm formation in Escherichia coli K-12 ER2718 at 50 uM after 24 hrs by crystal violet staining-based assay relative to control; assay type: functional
In short: (§2)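 Static biofilm assay with compounds at 50 μM and crystal violet read-out, relative to an untreated control. Compounds increasing biofilm by less than 50% were called inducers, and by more than 50% strong inducers.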

[18] = tested on: Staphylococcus aureus; assay: Inhibition of biofilm formation in methicillin-resistant Staphylococcus aureus BAA 44 at 150 uM after 24 hrs by crystal violet staining-based assay relative to control; assay type: functional; details: BAA 44, 24 h
In short: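 Static biofilm development in MRSA, read out by crystal violet staining against an untreated control. Initial screen at 150 μM. Inhibitors then went to dose-response, with IC50 taken as the concentration giving 50% inhibition of biofilm growth. Induction was judged at 50 μM: under 50% induction counted as "inducer", over 50% as "strong inducer".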

[19] = tested on: Staphylococcus aureus; assay: Inhibition of biofilm formation in Staphylococcus aureus 29213 after 24 hrs by crystal violet staining-based assay; assay type: functional, organism-based; details: Staphylococcus aureus, 29213, 24 h
In short: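 Compounds active in the 150 μM screen were taken into dose-response studies under static conditions with a crystal violet read-out. IC50 is the concentration that inhibits 50% of biofilm growth relative to an untreated control.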

[20] = tested on: Acinetobacter baumannii; assay: Inhibition of biofilm formation in Acinetobacter baumannii 19606 at 150 uM after 24 hrs by crystal violet staining-based assay relative to control; assay type: functional; details: ATCC 19606 = CIP 70.34 = JCM 6841, 24 h
[21] = tested on: Escherichia coli; assay: Induction of biofilm formation in Escherichia coli K-12 ER2718 assessed as concentration required for 75% promotion of biofilm formation after 24 hrs by crystal violet staining-based assay; assay type: functional; in short: as §1
[22] = tested on: Escherichia coli; assay: Antimicrobial activity against Escherichia coli K-12 ER2718 assessed as effect on planktonic growth at 50 uM after 2 to 24 hrs; assay type: organism-based
In short: (§3)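 Growth curve analysis of planktonic bacteria with each biofilm inducer at 50 μM, used to assess toxicity.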

[23] = tested on: Staphylococcus aureus; assay: Inhibition of biofilm formation in Staphylococcus aureus 29213 at 150 uM after 24 hrs by crystal violet staining-based assay relative to control; assay type: functional; details: Staphylococcus aureus, 29213, 24 h
[24] = tested on: Acinetobacter baumannii; assay: Antimicrobial activity against Acinetobacter baumannii 19606 assessed as effect on planktonic growth at PC75 after 2 to 24 hrs by colony count method; design: species or system ATCC 19606
[25] = tested on: Acinetobacter baumannii; assay: Antimicrobial activity against Acinetobacter baumannii 19606 assessed as effect on planktonic growth at PC50 after 2 to 24 hrs by colony count method; design: species or system ATCC 19606
[26] = tested on: Acinetobacter baumannii; assay: Antimicrobial activity against Acinetobacter baumannii 19606 assessed as effect on planktonic growth at PC25 after 2 to 24 hrs by colony count method; design: species or system ATCC 19606
[27] = tested on: Acinetobacter baumannii; assay: Antimicrobial activity against Acinetobacter baumannii 19606 assessed as effect on planktonic growth at PC75 after 2 to 24 hrs; design: species or system ATCC 19606
[28] = tested on: Acinetobacter baumannii; assay: Antimicrobial activity against Acinetobacter baumannii 19606 assessed as effect on planktonic growth at PC50 after 2 to 24 hrs; design: species or system ATCC 19606
[29] = tested on: Acinetobacter baumannii; assay: Antimicrobial activity against Acinetobacter baumannii 19606 assessed as effect on planktonic growth at PC25 after 2 to 24 hrs; design: species or system ATCC 19606
[30] = tested on: Acinetobacter baumannii; assay: Induction of biofilm formation in Acinetobacter baumannii 19606 at 50 uM after 24 hrs by crystal violet staining-based assay relative to control; assay type: functional, ATCC 19606 = CIP 70.34 = JCM 6841; in short: as §2
[31] = tested on: Acinetobacter baumannii; assay: Antimicrobial activity against Acinetobacter baumannii 19606 assessed as effect on planktonic growth at 50 uM after 2 to 24 hrs; design: species or system ATCC 19606; in short: as §3

`CCCCCc1ccc(C(=O)NCCn2cc(Cc3c[nH]c4ccccc34)nn2)cc1` was tested, and the Activity [1] was 74.8 µM, the Activity [2] was 48.3 µM and the Activity [3] was “Non-toxic”. For the same molecule, the Activity [4] was “Non-toxic”, the Activity [5] was “Non-toxic” and the Activity [6] was “Non-toxic”. The Activity [7] was “Non-toxic”, the Activity [8] was “Non-toxic” and the Activity [9] was “Non-toxic”. The Activity [10] was “Non-toxic”, the Activity [11] was “Non-toxic” and the Activity [12] was “Non-toxic”. For the same molecule, the Activity [13] was “Non-toxic”, the Activity [14] was “Non-toxic” and the Activity [15] was “Non-toxic”. For the same molecule, the Activity [16] was “Non-toxic”, the Activity [17] was greater than 50% and the inhibition at 150 µM [18] was less than 5%. It also gave an IC50 [19] of 44.4 µM, an inhibition at 150 µM [20] of less than 5% and an Activity [21] of 111.6 µM. For the same molecule, the Activity [22] was “Non-toxic”.

For `CCCCCc1ccc(C(=O)NCCn2cc(Cc3csc4ccccc34)nn2)cc1`, the Activity [1] was 99.8 µM, the Activity [2] was 26.7 µM and the Activity [3] was “Non-toxic”. For the same molecule, the Activity [4] was “Non-toxic”, the Activity [5] was “Non-toxic” and the Activity [6] was “Non-toxic”. For the same molecule, the Activity [7] was “Non-toxic”, the Activity [8] was “Non-toxic” and the Activity [9] was “Non-toxic”. For the same molecule, the Activity [10] was “Non-toxic”, the Activity [11] was “Non-toxic” and the Activity [12] was “Non-toxic”. The Activity [13] was “Non-toxic”, the Activity [14] was “Non-toxic” and the Activity [15] was “Non-toxic”. For the same molecule, the Activity [16] was “Non-toxic”, the Activity [17] was greater than 50% and the inhibition at 150 µM [18] was less than 5%. It also gave an inhibition at 150 µM [23] of less than 5%, an inhibition at 150 µM [20] of less than 5% and an Activity [21] of 151.9 µM. The Activity [22] was “Non-toxic”.

For `CCCCCCCc1ccc(C(=O)NCCn2cc(Cc3c[nH]c4ccccc34)nn2)cc1`, the Activity [1] was 80.7 µM, the Activity [2] was 50.5 µM and the Activity [3] was “Non-toxic”. The Activity [4] was “Non-toxic”, the Activity [5] was “Non-toxic” and the Activity [6] was “Non-toxic”. For the same molecule, the Activity [7] was “Non-toxic”, the Activity [8] was “Non-toxic” and the Activity [9] was “Non-toxic”. The Activity [10] was “Non-toxic”, the Activity [11] was “Non-toxic” and the Activity [12] was “Non-toxic”. The Activity [13] was “Non-toxic”, the Activity [14] was “Non-toxic” and the Activity [15] was “Non-toxic”. For the same molecule, the Activity [16] was “Non-toxic”, the Activity [17] was greater than 50% and the inhibition at 150 µM [18] was less than 5%. It also gave an IC50 [19] of 175 µM, an inhibition at 150 µM [20] of 30% and an Activity [21] of 119.7 µM. For the same molecule, the Activity [22] was “Non-toxic”.

With `O=C(Cn1cc(Cc2csc3ccccc23)nn1)Nc1ccccc1` the Activity [24] was “Non-toxic”, the Activity [25] was “Non-toxic” and the Activity [26] was “Non-toxic”. For the same molecule, the Activity [27] was “Non-toxic”, the Activity [28] was “Non-toxic” and the Activity [29] was “Non-toxic”. The Activity [3] was “Non-toxic”, the Activity [4] was “Non-toxic” and the Activity [5] was “Non-toxic”. For the same molecule, the Activity [6] was “Non-toxic”, the Activity [7] was “Non-toxic” and the Activity [8] was “Non-toxic”. For the same molecule, the Activity [9] was “Non-toxic”, the Activity [10] was “Non-toxic” and the Activity [11] was “Non-toxic”. For the same molecule, the Activity [12] was “Non-toxic”, the Activity [13] was “Non-toxic” and the Activity [14] was “Non-toxic”. For the same molecule, the Activity [15] was “Non-toxic”, the Activity [16] was “Non-toxic” and the Activity [30] was less than 50%. The Activity [17] was less than 50%, the inhibition at 150 µM [18] was 20% and the IC50 [19] was 215 µM. The Activity [31] was “Non-toxic” and the Activity [22] was “Non-toxic”.
